# Results gathered from unrelated publications.
# Lines come from different studies, so protocols differ.
# Observed: metabolic stability
SMILES,system,setting,measurement,result
COc1ccc(-c2nc3ccc(OC)cn3c2N(C)c2ccc(F)cc2)nc1,"rat, hepatocytes",,hepatocyte CLint,> 300 µL/min/10⁶ cells
C[C@H](C(=O)NC1Cc2ccccc2C1)c1ccc(F)cc1,"rat, liver microsomes",1 µM,microsomal CLint,> 200 µL/min/mg
COc1ccc(-c2nc3ccccn3c2N(C)c2ccc(F)cc2)nc1,"rat, hepatocytes",,hepatocyte CLint,> 300 µL/min/10⁶ cells
CC(C)N1Cc2cc(C(F)(F)F)ncc2C2=CN=C(NCc3c(F)ccc4c3CCO4)N3C=NC(C1=O)C23 (stereo not drawn),"rat, liver microsomes","100 µM, 30 min",scaled CLint,18.9 mL/min/kg
CCOc1c(O)cc(Br)c2c1CN1CCc3cc(OCC(F)F)c(O)cc3[C@@H]1C2,"rat, liver S9","2 µM, pH 7.4",scaled CLint,902 mL/min/kg
c1ccc(-c2nc3n(c2-c2ccncc2)CCC3)nc1,"rat, hepatocytes",,hepatocyte CLint,4.8 µL/min/10⁶ cells
C[C@H](C(=O)NC1Cc2ccccc2C1)c1ccccc1,"rat, liver microsomes",1 µM,microsomal CLint,> 200 µL/min/mg
COc1ccc(-c2nc3ccc(OC)cn3c2Nc2ccc(F)cc2)nc1,"rat, hepatocytes",,hepatocyte CLint,76 µL/min/10⁶ cells
CC(F)(F)CN1Cc2cc(C(F)(F)F)ncc2C2=CN=C(NCc3c(F)ccc4c3CCO4)N3C=NC(C1=O)C23 (stereo not drawn),"rat, liver microsomes","100 µM, 30 min",scaled CLint,16.6 mL/min/kg
CC(=O)c1cccc(OCc2cc(C(=O)N(C)[C@@H](C)c3ccccn3)no2)c1,"rat, liver microsomes",,scaled CLint,770 mL/min/kg
O=c1[nH]c(=S)n(Cc2ccc(Cl)cc2CNCC(F)(F)F)c2cc[nH]c12,"rat, hepatocytes",,hepatocyte CLint,30 µL/min/10⁶ cells
O=C(Nc1ccc(N2C(=O)c3cccc(Cl)c3C2=O)c(Cl)c1)c1ncccc1Cl,"rat, liver microsomes","1 µM, pH 7.4",scaled CLint,39.9 mL/min/kg
CS(=O)(=O)c1ccc(-c2cnc(N)c(-c3ccc(C(F)(F)F)nc3)c2)cc1,"male rat, liver microsomes",1 µM,microsomal CLint,< 11.6 µL/min/mg
Cc1cccnc1C(=O)Nc1ccc(N2C(=O)c3cccc(Cl)c3C2=O)c(Cl)c1,"rat, liver microsomes","1 µM, pH 7.4",scaled CLint,95.9 mL/min/kg
O=c1ccc2ccc(O)cc2o1,"rat, liver S9","2 µM, pH 7.4",scaled CLint,787 mL/min/kg
